Active and inactive are the calls of the source. No cut-off for these calls is given here.
Key:
[1] = Drug uptake in Swiss mouse blood at 25 mg/kg, po administered as single dose after 4 hrs by UPLC/MS/ESI analysis; format: ADME, organism-based; conditions: whole blood, read-out: Drug uptake
Procedure, shortened: (§1)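 Mice were given the compound orally as a single dose of either 25 or 50 mg/kg, one group per dose. Plasma concentrations were followed over time up to 24 h, and the pharmacokinetic parameters were derived from the concentration-time profile.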

[2] = AUC (0 to >4 hrs) in Swiss mouse infected with Trypanosoma brucei brucei Squib 427 at 50 mg/kg, po bid for 5 days by UPLC/MS/ESI analysis; format: ADME, organism-based; conditions: in vivo
Plasmodium falciparum = experiment: Antiplasmodial activity against chloroquine-resistant Plasmodium falciparum K1 infected in human erythrocytes after 72 hrs by Malstat reagent-based spectrophotometric analysis; format: functional, organism-based; conditions: K1, 72 h
[3] = Drug uptake in Swiss mouse blood at 50 mg/kg, po administered as single dose after 1 hr by UPLC/MS/ESI analysis; format: ADME, organism-based; conditions: whole blood, read-out: Drug uptake; procedure, shortened: as §1
[4] = Half life in Swiss mouse infected with Trypanosoma brucei brucei Squib 427 at 25 mg/kg, po administered as single dose after 24 hrs by UPLC/MS/ESI analysis; format: ADME, organism-based; conditions: in vivo
[5] = Cmax in Swiss mouse infected with Trypanosoma brucei brucei Squib 427 at 50 mg/kg, po bid for 5 days after 24 hrs by UPLC/MS/ESI analysis; format: ADME, organism-based; design: dose 50 mg/kg, route oral; conditions: in vivo
[6] = Protein binding in 10% FBS in Trypanosoma brucei culture medium assessed as drug recovery at 10 uM after 6 hrs by equilibrium dialysis and LC-MS analysis; format: ADME, cell-free, Bos taurus, Serum; conditions: cattle, read-out: Drug recovery
[7] = Clearance in Swiss mouse at 25 mg/kg, po administered as single dose after 24 hrs by UPLC/MS/ESI analysis; format: ADME, organism-based; conditions: in vivo
Procedure, shortened: (§2)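 Mice in groups received one oral dose of 25 or 50 mg/kg. Plasma concentrations were followed over time up to 24 h, and PK parameters including T1/2 were derived from the concentration–time profile.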

[8] = test system: Trypanosoma brucei brucei; experiment: Antitrypanosomal activity against Trypanosoma brucei brucei Squib 427 assessed as reduction in parasite growth at 7 to 14 times IC50 after 48 hrs resazurin dye-based fluorimetric analysis; format: functional, organism-based
Procedure, shortened: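 In vitro time course of T. b. brucei growth in the presence of compound, with parasite growth expressed as % of control.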

Mus musculus [9] = experiment: Apparent volume of distribution in Swiss mouse infected with Trypanosoma brucei brucei Squib 427 at 50 mg/kg, po bid for 5 days after 24 hrs by UPLC/MS/ESI analysis; format: ADME, organism-based; conditions: in vivo
[10] = Protein binding in mouse plasma assessed as drug recovery at 2 uM after 6 hrs by equilibrium dialysis and LC-MS analysis; format: ADME, cell-free; conditions: read-out: Drug recovery
[11] = Drug level in Swiss mouse blood infected with Trypanosoma brucei brucei Squib 427 at 50 mg/kg, po bid for 5 days measured after 1 hr after last dose by UPLC/MS/ESI analysis; format: ADME, organism-based; conditions: whole blood, read-out: Drug uptake
[12] = Drug metabolism in human plasma assessed as parent compound remaining after 60 mins by UPLC/MS/ESI analysis; format: ADME, cell-free; conditions: read-out: Stability
[13] = test system: Trypanosoma brucei brucei; experiment: Antitrypanosomal activity against Trypanosoma brucei brucei Squib 427 infected in Swiss mouse assessed as mouse survival at 50 mg/kg, po bid for 5 days and measured on day 14 post infection; format: functional, organism-based
Procedure, shortened: (§3)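 Acute T. b. brucei mouse infection model. Dosing was PO or IP at 10–50 mg/kg, once (SID) or twice (BID) daily for 5 days after infection, with 3 mice per group. […] Read-outs were mean survival time and survivors on day 14 post infection.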

[14] = Drug metabolism in human liver microsomes assessed as CYP450 mediated compound […] by measuring parent compound remaining at 5 uM after 15 mins in presence of NADPH by UPLC/MS/ESI analysis; format: ADME; conditions: read-out: Stability
[15] = Drug uptake in Swiss mouse blood at 50 mg/kg, po administered as single dose after 24 hrs by UPLC/MS/ESI analysis; format: ADME, organism-based; conditions: whole blood, read-out: Drug uptake; procedure, shortened: as §1
[16] = Clearance in Swiss mouse infected with Trypanosoma brucei brucei Squib 427 at 50 mg/kg, po bid for 5 days after 24 hrs by UPLC/MS/ESI analysis; format: ADME, organism-based; conditions: in vivo
[17] = test system: Trypanosoma brucei brucei; experiment: Antitrypanosomal activity against Trypanosoma brucei brucei Squib 427 infected in Swiss mouse assessed as mean survival days at 50 mg/kg, po bid for 5 days; format: functional
Procedure, shortened: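 Acute mouse infection model with T. b. brucei. Dosing ran for 5 days after infection, orally or intraperitoneally, once or twice daily. Groups were 3 mice each, with vehicle-treated infected controls. The read-out was mean survival time in days, plus the number of survivors on day 14 post-infection.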

[18] = test system: Trypanosoma brucei brucei; experiment: Antitrypanosomal activity against Trypanosoma brucei brucei Squib 427 infected in Swiss mouse assessed as mouse survival at 50 mg/kg, po administered as single dose for 5 days and measured on day 14 post infection; format: functional, organism-based; procedure, shortened: as §3
[19] = Drug metabolism in human liver microsomes assessed as UGT mediated compound […] by measuring parent compound remaining at 5 uM after 15 mins in presence of UDPGA by UPLC/MS/ESI analysis; format: ADME; conditions: read-out: Stability
[20] = Drug uptake in Swiss mouse blood at 50 mg/kg, po administered as single dose after 0.5 hrs by UPLC/MS/ESI analysis; format: ADME, organism-based; conditions: whole blood, read-out: Drug uptake; procedure, shortened: as §1
[21] = Drug metabolism in human liver microsomes assessed as CYP450 mediated compound […] by measuring parent compound remaining at 5 uM after 60 mins in presence of NADPH by UPLC/MS/ESI analysis; format: ADME; conditions: read-out: Stability
Mus musculus [22] = experiment: Apparent volume of distribution in Swiss mouse at 25 mg/kg, po administered as single dose after 24 hrs by UPLC/MS/ESI analysis; format: ADME, organism-based; conditions: in vivo; procedure, shortened: as §2
[23] = Protein binding in mouse plasma assessed as drug recovery at 10 uM after 6 hrs by equilibrium dialysis and LC-MS analysis; format: ADME, cell-free; conditions: read-out: Drug recovery
[24] = test system: Trypanosoma brucei brucei; experiment: Antitrypanosomal activity against Trypanosoma brucei brucei Squib 427 infected in Swiss mouse at 50 mg/kg, po administered as single dose after 24 hrs; format: functional, organism-based; conditions: Squib 427, 24 h
[25] = Drug uptake in Swiss mouse blood at 25 mg/kg, po administered as single dose after 1 hr by UPLC/MS/ESI analysis; format: ADME, organism-based; conditions: whole blood, read-out: Drug uptake; procedure, shortened: as §1
[26] = Drug metabolism in human liver microsomes assessed as UGT mediated compound […] by measuring parent compound remaining at 5 uM after 60 mins in presence of UDPGA by UPLC/MS/ESI analysis; format: ADME; conditions: read-out: Stability
[27] = Drug level in Swiss mouse blood infected with Trypanosoma brucei brucei Squib 427 at 25 mg/kg, po bid for 5 days measured after 1 hr after last dose by UPLC/MS/ESI analysis; format: ADME, organism-based; conditions: whole blood, read-out: Drug uptake
[28] = Half life in Swiss mouse infected with Trypanosoma brucei brucei Squib 427 at 50 mg/kg, po bid for 5 days after 24 hrs by UPLC/MS/ESI analysis; format: ADME, organism-based; conditions: in vivo
[29] = Drug uptake in Swiss mouse blood at 25 mg/kg, po administered as single dose after 0.5 hrs by UPLC/MS/ESI analysis; format: ADME, organism-based; conditions: whole blood, read-out: Drug uptake; procedure, shortened: as §1
[30] = Drug metabolism in mouse liver microsomes assessed as CYP450 mediated compound […] by measuring parent compound remaining at 5 uM after 60 mins in presence of NADPH by UPLC/MS/ESI analysis; format: ADME; conditions: read-out: Stability
[31] = Protein binding in mouse plasma at 10 uM after 6 hrs by equilibrium dialysis and LC-MS analysis; format: ADME, cell-free; conditions: read-out: PPB (converted)
[32] = Drug metabolism in human plasma assessed as parent compound remaining after 1440 mins by UPLC/MS/ESI analysis; format: ADME, cell-free; conditions: read-out: Stability
Procedure, shortened: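 Compound incubated in human plasma for 24 h at 37 °C, and the fraction of parent compound remaining was determined.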

Q: What does the source list for `Nc1nc(Nc2ccc(F)cc2)nc(Oc2ccc(F)cc2)n1`?
A: concentration at 4 h [1]: 929 ng/mL; AUC [2]: 9350 ng·h/mL; IC50 (Plasmodium falciparum): > 64000 nM; concentration at 1 h [3]: 1730 ng/mL; half-life [4]: 0.85 h; Cmax [5]: 3830 ng/mL; recovery at 6 h, 10 µM [6]: 71.1%; CL/F [7]: 70.1 mL/min; Activity [8]: inactive; Vz (Mus musculus [9]): 10.9 L; recovery at 6 h, 2 µM [10]: 90.2%; concentration at 1 h [11]: 3800 ng/mL; remaining at 1 h [12]: 88%; Activity [13]: inactive; remaining at 0.25 h, 5 µM [14]: 93%; concentration at 24 h [15]: 150 ng/mL; CL/F [16]: 89.9 mL/min; MST [17]: 5.7 days; Activity [18]: inactive; remaining at 0.25 h, 5 µM [19]: 107%; concentration at 0.5 h [20]: 1780 ng/mL; remaining at 1 h, 5 µM [21]: 65%; Vz (Mus musculus [22]): 26.7 L; recovery at 6 h, 10 µM [23]: 75.4%; IC50 [24]: 630 nM; concentration at 1 h [25]: 1180 ng/mL; remaining at 1 h, 5 µM [26]: 96%; concentration at 1 h [27]: 2410 ng/mL; half-life [28]: 1.33 h; concentration at 0.5 h [29]: 842 ng/mL; remaining at 1 h, 5 µM [30]: 74%; fraction unbound at 6 h, 10 µM [31]: 0.023; remaining at 24 h [32]: 87%
